Test results published in the M2OR odorant receptor database.
Changes are numbered by the printed parent chain.

Key:
Conditions in all cases: stereoisomer not certain
OR51A2 (Homo sapiens) = target: T1, OR51A2 (Homo sapiens) (UniProt Q8NGJ7)
T1 sequence (whole entry): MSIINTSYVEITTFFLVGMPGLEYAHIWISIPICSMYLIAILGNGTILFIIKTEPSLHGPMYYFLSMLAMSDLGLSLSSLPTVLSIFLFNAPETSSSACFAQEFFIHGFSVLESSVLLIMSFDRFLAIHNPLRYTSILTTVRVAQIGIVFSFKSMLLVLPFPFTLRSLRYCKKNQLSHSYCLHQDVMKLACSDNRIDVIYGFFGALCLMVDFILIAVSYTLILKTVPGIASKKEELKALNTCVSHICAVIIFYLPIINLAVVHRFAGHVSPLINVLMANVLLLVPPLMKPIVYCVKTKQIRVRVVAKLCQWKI
How it was run: (§1)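 Transient luciferase assays in mammalian cell lines were common, though methods varied by source. The values come from published papers and their supplementary material, with extra details from the original authors when needed. Responsive refers to a measured signal the original authors judged statistically different from baseline, and non-responsive (inactive) to the remainder.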

OR51A4 (Homo sapiens) = target: T2, OR51A4 (Homo sapiens) (UniProt Q8NGJ6)
T2 sequence (whole entry): T1 sequence (whole entry) with G59E, T94I, S97N, S167N, P227L, E235Q, G267R, M288T, K289N, W311R
How it was run: as §1

OR51A7 (Homo sapiens) = target: T3, OR51A7 (Homo sapiens) (UniProt Q8NH64)
T3 sequence (whole entry): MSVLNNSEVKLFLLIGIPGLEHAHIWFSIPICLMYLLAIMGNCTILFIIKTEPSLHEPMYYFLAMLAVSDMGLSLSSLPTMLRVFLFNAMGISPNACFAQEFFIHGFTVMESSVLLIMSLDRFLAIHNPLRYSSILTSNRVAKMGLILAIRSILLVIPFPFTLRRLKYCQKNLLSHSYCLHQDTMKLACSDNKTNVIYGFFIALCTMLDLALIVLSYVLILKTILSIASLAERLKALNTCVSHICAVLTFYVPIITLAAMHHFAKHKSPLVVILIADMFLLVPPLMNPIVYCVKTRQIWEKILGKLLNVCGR
How it was run: as §1

OR51B2 (Homo sapiens) = target: T4, OR51B2 (Homo sapiens) (UniProt Q9Y5P1)
T4 sequence (whole entry): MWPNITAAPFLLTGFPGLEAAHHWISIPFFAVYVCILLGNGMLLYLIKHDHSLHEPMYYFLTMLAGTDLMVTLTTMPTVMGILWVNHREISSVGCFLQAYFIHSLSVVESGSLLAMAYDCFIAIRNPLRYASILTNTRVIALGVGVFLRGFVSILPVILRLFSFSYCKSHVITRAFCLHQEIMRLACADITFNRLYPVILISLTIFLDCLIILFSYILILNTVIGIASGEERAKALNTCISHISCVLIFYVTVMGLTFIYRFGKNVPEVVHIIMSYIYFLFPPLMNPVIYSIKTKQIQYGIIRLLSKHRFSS
How it was run: as §1

OR51B4 (Homo sapiens) = target: T5, OR51B4 (Homo sapiens) (UniProt Q9Y5P0)
T5 sequence (whole entry): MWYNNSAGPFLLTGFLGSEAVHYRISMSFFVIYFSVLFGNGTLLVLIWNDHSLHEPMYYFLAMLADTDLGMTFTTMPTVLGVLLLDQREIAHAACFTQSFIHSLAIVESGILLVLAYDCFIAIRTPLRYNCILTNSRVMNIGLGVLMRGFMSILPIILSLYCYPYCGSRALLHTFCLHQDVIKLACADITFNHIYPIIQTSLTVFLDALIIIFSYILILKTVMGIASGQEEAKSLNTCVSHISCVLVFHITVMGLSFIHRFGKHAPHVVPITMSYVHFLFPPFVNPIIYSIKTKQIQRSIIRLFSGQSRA
How it was run: as §1

OR51B5 (Homo sapiens) = target: T6, OR51B5 (Homo sapiens) (UniProt Q9H339)
T6 sequence (whole entry): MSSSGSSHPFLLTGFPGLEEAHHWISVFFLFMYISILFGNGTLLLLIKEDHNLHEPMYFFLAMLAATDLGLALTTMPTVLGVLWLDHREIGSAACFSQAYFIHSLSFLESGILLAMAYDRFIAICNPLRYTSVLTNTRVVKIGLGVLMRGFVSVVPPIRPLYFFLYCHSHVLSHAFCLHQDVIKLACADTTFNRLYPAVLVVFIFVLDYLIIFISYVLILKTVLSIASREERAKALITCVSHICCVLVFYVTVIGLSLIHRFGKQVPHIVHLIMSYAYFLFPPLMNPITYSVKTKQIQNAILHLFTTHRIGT
How it was run: as §1

OR51B6 (Homo sapiens) = target: T7, OR51B6 (Homo sapiens) (UniProt Q9H340)
T7 sequence (whole entry): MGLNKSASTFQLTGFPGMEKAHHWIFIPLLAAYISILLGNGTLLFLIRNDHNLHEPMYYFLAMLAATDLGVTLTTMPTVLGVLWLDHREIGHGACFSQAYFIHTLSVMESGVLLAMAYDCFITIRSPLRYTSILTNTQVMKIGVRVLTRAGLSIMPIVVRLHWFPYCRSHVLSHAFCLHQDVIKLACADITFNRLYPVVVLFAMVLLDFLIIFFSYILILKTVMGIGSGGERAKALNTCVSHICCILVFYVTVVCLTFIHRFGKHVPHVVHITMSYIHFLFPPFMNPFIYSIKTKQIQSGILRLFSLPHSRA
How it was run: as §1

OR51D1 (Homo sapiens) = target: T8, OR51D1 (Homo sapiens) (UniProt Q8NGF3)
T8 sequence (whole entry): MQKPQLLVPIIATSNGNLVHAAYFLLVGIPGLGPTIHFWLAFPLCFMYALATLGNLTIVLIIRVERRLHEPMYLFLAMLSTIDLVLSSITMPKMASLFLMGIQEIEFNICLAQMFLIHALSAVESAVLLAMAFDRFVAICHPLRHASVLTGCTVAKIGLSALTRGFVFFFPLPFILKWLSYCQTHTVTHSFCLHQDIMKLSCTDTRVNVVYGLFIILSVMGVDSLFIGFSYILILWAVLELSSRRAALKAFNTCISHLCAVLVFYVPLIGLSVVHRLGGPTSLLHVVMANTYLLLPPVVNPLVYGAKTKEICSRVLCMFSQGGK
How it was run: as §1

OR51E1 (Homo sapiens) = target: T9, OR51E1 (Homo sapiens) (UniProt Q8TCB6)
T9 sequence (whole entry): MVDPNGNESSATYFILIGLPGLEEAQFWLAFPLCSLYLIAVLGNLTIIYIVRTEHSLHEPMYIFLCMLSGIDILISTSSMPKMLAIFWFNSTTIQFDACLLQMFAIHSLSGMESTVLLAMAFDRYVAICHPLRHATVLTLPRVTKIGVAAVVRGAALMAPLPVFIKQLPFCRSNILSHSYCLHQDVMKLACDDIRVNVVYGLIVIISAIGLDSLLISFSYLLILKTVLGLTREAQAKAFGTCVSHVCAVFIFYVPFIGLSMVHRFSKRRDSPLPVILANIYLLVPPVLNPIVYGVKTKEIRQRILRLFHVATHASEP
How it was run: as §1

OR51E2 (Homo sapiens) = target: T10, OR51E2 (Homo sapiens) (UniProt Q9H255)
T10 sequence (whole entry): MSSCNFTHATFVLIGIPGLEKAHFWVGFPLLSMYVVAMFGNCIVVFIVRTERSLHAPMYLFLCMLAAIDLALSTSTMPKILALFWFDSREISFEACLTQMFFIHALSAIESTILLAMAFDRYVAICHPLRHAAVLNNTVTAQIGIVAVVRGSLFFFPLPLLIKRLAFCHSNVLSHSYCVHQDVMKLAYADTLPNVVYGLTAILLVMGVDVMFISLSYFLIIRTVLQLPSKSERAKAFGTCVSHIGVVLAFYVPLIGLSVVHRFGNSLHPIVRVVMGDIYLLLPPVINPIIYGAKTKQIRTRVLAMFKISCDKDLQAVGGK
How it was run: as §1

OR51F1 (Homo sapiens) = target: T11, OR51F1 (Homo sapiens) (UniProt A6NGY5)
T11 sequence (whole entry): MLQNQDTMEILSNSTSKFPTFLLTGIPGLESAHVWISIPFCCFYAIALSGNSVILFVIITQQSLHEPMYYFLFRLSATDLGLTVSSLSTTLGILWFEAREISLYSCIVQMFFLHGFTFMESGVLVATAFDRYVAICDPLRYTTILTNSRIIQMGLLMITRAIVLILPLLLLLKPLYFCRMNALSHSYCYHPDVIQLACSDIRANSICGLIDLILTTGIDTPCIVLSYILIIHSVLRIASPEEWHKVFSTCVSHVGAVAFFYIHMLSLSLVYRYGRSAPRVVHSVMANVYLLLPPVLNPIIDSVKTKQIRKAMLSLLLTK
How it was run: as §1

OR51F2 (Homo sapiens) = target: T12, OR51F2 (Homo sapiens) (UniProt Q8NH61)
T12 sequence (whole entry): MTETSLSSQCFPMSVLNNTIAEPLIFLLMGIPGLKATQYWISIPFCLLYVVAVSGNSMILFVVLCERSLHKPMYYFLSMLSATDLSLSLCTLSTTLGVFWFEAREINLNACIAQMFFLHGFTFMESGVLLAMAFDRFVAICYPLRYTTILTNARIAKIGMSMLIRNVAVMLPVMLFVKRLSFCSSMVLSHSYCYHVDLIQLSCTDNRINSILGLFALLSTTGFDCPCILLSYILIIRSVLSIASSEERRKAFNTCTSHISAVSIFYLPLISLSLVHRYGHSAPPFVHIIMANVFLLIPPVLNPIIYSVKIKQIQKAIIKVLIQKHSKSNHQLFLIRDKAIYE
How it was run: as §1

OR51G1 (Homo sapiens) = target: T13, OR51G1 (Homo sapiens) (UniProt Q8NGK1)
T13 sequence (whole entry): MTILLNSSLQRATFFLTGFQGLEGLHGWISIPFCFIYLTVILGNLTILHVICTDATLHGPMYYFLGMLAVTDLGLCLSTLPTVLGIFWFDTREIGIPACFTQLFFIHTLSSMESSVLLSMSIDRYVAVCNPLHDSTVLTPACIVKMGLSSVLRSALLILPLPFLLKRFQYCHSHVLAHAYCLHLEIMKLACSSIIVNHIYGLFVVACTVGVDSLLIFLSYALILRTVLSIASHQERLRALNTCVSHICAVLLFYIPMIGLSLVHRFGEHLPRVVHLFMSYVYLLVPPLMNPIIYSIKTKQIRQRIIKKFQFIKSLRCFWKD
How it was run: as §1

OR51G2 (Homo sapiens) = target: T14, OR51G2 (Homo sapiens) (UniProt Q8NGK0)
T14 sequence (whole entry): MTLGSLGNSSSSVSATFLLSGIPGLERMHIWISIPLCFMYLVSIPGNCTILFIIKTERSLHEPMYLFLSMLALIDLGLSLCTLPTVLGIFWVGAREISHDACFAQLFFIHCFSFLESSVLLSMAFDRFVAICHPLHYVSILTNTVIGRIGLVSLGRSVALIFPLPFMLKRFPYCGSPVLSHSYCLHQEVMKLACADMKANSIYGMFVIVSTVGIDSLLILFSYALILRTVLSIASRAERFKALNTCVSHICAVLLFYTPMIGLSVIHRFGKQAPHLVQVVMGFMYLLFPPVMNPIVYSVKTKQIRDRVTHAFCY
How it was run: as §1

OR51I1 (Homo sapiens) = target: T15, OR51I1 (Homo sapiens) (UniProt Q9H343)
T15 sequence (whole entry): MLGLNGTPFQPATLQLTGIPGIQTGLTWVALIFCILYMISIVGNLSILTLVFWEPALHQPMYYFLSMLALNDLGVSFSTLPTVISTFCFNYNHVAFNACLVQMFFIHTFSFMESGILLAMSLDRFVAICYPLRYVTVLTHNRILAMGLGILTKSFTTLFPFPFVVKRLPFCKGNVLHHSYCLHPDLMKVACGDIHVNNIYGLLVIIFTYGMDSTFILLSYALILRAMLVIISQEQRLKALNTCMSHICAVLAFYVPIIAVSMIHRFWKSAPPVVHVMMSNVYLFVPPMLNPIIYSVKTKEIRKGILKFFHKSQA
How it was run: as §1

Measured: odorant receptor agonist call;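 note: active if original authors judged signal statistically different from baseline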

CCCCCC1CCCC(=O)O1 (stereo not given)
inactive: all assays above
